The results in this text go back to ChEMBL document CHEMBL1139864, “Chemical insights in the concept of hybrid drugs: the antitumor effect of nitric oxide-donating aspirin involves a quinone methide but not nitric oxide nor aspirin” (J Med Chem, 2007).

The source made the active and inactive calls. The rule behind the calls is not given here. A value given as a limit tells only on which side of the number the result lay.

The subject of the first assay is HT-29. Description: Apoptosis induction in human HT29 cells after 24 hrs. It is filed as functional, cell-based. As to conditions: HT-29, 24 h. A digest of the protocol: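 HT29 cells seeded at 25 000/well and attached 24 h, then exposed for 24 h at 37 C to compound (0-1000 M, added from DMSO; final DMSO 0.5%, 1.0% at 600 µM). Cells harvested, stained with PI, and 10 000 events counted by flow cytometry. PI-negative cells scored as living and EC50 fitted from the curves. Mean of 3-4 independent experiments.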
Take `CC(=O)Oc1ccccc1C(=O)Oc1cccc(CO)c1`: the EC50 (usually the concentration needed to bring the measured effect to its halfway point) is over 1000 µM.

Turning to `CC(=O)Oc1ccccc1C(=O)Oc1ccc(CO[N+](=O)[O-])cc1`, the EC50 was determined as 107 µM.

Turning to `CC(=O)Oc1ccc(CO[N+](=O)[O-])cc1`, the EC50 worked out at 9.3 µM.

Turning to `CC(=O)Oc1ccccc1C(=O)O` [ASPIRIN], the EC50 was over 1000 µM.

Regarding `CC(=O)N[C@@H](C(=O)O)C(C)(C)SN=O`, the EC50 is over 1000 µM.

On to `CC(=O)Oc1ccc(CCl)cc1`, for which it took 8.7 µM to reach a half-maximal effect (EC50). This counts as single-digit micromolar.

In the case of `CC(=O)Oc1ccccc1C(=O)Oc1ccc(CCl)cc1`, the response was half-maximal at 40.1 µM (EC50).

`CC(=O)Oc1ccccc1C(=O)Oc1cccc(CO[N+](=O)[O-])c1` [NCX-4016] displayed an EC50 of 1000 µM.

The test system of the next assay is SW480. Description: Inhibition of serum-induced expression of cyclin D in human SW480 cells after 5 hrs. Format: functional, cell-based.
Conditions: not given
A digest of the protocol: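 SW480 cells starved of serum overnight, then stimulated with serum for 5 h with or without a range of compound concentrations. Cyclin D1 level read by Western blot.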
Regarding `CC(=O)Oc1ccccc1C(=O)Oc1ccc(CO[N+](=O)[O-])cc1`, the result was Active.

Consider `CC(=O)Oc1ccc(CO[N+](=O)[O-])cc1`, for which the result was Active.

For the compound `CC(=O)Oc1ccc(CCl)cc1`, the outcome was Active.

Turning to `CC(=O)Oc1ccccc1C(=O)Oc1ccc(CCl)cc1`, the result was Active.

On to `CC(=O)Oc1ccccc1C(=O)Oc1cccc(CO[N+](=O)[O-])c1` [NCX-4016], for which the result was inactive.

The test system of the next assay is HT-29. Description: Effect on cell death in HT29 cells pretreated with GSH synthesis inhibitor BSO. The note with it: Homo sapiens. It is filed as functional, cell-based. In short, it runs like this: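 HT29 cells seeded 25 000/well, attached 24 h; 200 µM BSO for 4 h at 37 C, washed, then medium with or without EtGSH (10 mM) 3 h, washed. Then compound in DMSO (final 0.5%) for 24 h at 37 C; cells harvested, stained with PI, 10 000 events by flow cytometry; PI-negative cells counted as living. Mean of four independent experiments, standard deviations.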
On to `CC(=O)Oc1ccccc1C(=O)Oc1ccc(CO[N+](=O)[O-])cc1`, for which the outcome was Active.

Consider `CC(=O)Oc1ccc(CCl)cc1`, for which the outcome was Active.

The subject of another assay is HT-29. Description: Induction of PARP cleavage in human HT29 cells after 8 hrs. It is filed as functional, cell-based.
Conditions: not given
In short, it runs like this:
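HT29 cells incubated 8 h with a range of compound concentrations. The 116 kDa PARP cleavage was detected by Western blot.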
Take `CC(=O)Oc1ccccc1C(=O)Oc1ccc(CO[N+](=O)[O-])cc1`: the outcome was Active.

As for `CC(=O)Oc1ccc(CO[N+](=O)[O-])cc1`, the outcome was Active.

Turning to `CC(=O)Oc1ccc(CCl)cc1`, the result was Active.

As for `CC(=O)Oc1ccccc1C(=O)Oc1ccc(CCl)cc1`, the result was Active.

A further assay relates to HT-29. The assay is described as follows: Induction of DNA fragmentation in human HT29 cells after 48 hrs by Nicoletti assay. Format: functional, cell-based.
Conditions: not given
A digest of the protocol:
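HT29 cells seeded 25 000/well, attached 24 h, then treated with compound for 48 h. Trypsinized, resuspended in Nicoletti buffer (0.1% Tx-100, 0.1% Na citrate, 50 g/mL PI), held overnight at 4 C. DNA content of nuclei measured by FACS to assess fragmentation.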
Regarding `CC(=O)Oc1ccccc1C(=O)Oc1ccc(CO[N+](=O)[O-])cc1`, the outcome was Active.

Regarding `CC(=O)Oc1ccc(CCl)cc1`, the result was Active.
